The EternaBench riboswitch data

Tested on: MS2 coat protein
Assay: apparent Kd, MS2 coat protein; higher = weaker binding; RNA-MaP array; theophylline 2 mM where present
How it was run: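 Designs were transcribed by stalled E. coli RNA polymerase on Illumina sequencing-chip clusters. They were titrated with SNAP-549-labelled MS2 coat protein from 0.7 or 1.5 nM, doubling to 3 µM, in 100 mM Tris-HCl pH 7.5, 80 mM KCl, 4 mM MgCl2, BSA, DTT, yeast tRNA and Tween-20, without and then with constant ligand. The apparent Kd is the median of filtered per-cluster fits after normalisation of green signal to red-channel RNA signal and control-cluster median Fmax.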

[1] = designed as: ON switch for theophylline, no ligand
[2] = ligand present: theophylline, designed as: ON switch for theophylline
[3] = designed as: OFF switch for theophylline, no ligand
[4] = ligand present: theophylline, designed as: OFF switch for theophylline

AAAAUAAAUAAAACGCGUAACAUGAAGGAUACCAGCCAGAAAACUGGCCCUUGGCAGCCUCUACAUGAGGAUCACCCAUGUCGCG
apparent Kd [1]: 331 nM | apparent Kd [2]: 29.6 nM

AAACAUGACAUGGAUACCAGACACAUGAGGAUCACCCAUGUUGAGGAUCACCCAUGUCCCGUCCCUUGGCAGCCAGCAUGAGGAU
apparent Kd [3]: 9.49 nM | apparent Kd [4]: 10.2 nM

AAACAUUGCUGCGAUACCAGACAUGAGGAUCACCCAUGUACCAAGAAAACGUACAUAAAUGUCCCUUGGCAGCGCAGCAAUGAAA
apparent Kd [3]: 498 nM | apparent Kd [4]: 1290 nM

AAACGUUGCUGCGAUACCAGACAUGAGGAUCACCCAUGUACCAAGGUACGAAAAUAACAUGUCCCUUGGCAGCGCAGCAACGAAA
apparent Kd [3]: 13.2 nM | apparent Kd [4]: 336 nM

AACAUGAGGAUCACCCAUGUAAAAUGGGAUACCAGAGACGAAAGUCUCCCUUGGCAGCCCACUGCCUCCUUUACGAAAGUAGAGG
apparent Kd [1]: 31.6 nM | apparent Kd [2]: 18.2 nM

AAGGUAUCACAGACAUGGGUGUACUGUGAUACCAGCUAGGAAACUAGCCCUUGGCAGCACAUGAGGAUCACCCAUGUAAGAAUAA
apparent Kd [3]: 47.4 nM | apparent Kd [4]: 141 nM

AAUAACAUGAGGAUCACCCAUGUAAAAGAUACCAGAUGCAUGAUGAUCCCUUGGCAGCUUAACGCUGAUUGAUUACAAUCAGCGA
apparent Kd [1]: 28.6 nM | apparent Kd [2]: 87 nM

AAUAUAAAAUAAAGAAAAUUUAUAUCUGAUACCAGACUCUCAUGGGUCCCUUGGCAGCAGUAACAUGAGGAUCACCCAUGUAUUA
apparent Kd [1]: 114 nM | apparent Kd [2]: 16.5 nM

AAUGGCGUUGGUGAGGCGGUUAAUGGCGAUACCAGCGUGGAAACACGCCCUUGGCAGCGCCAAAACAUGAGGAUCACCCAUGUUA
apparent Kd [3]: 14.7 nM | apparent Kd [4]: 139 nM

ACAUGAGGAUCACCCAUGUCACGGCACGAUACCAGCUGAUCCGGUGGCCCUUGGCAGCGUGACGUUUGGUCCCGCGGAUCACACG
apparent Kd [1]: 75.4 nM | apparent Kd [2]: 38.6 nM

ACAUGAGGAUCACCCAUGUGAAGGCACGAUACCAGCUGAUCCCGUGGCCCUUGGCAGCGUCCGGUUUGGUCCGGCGGAUGAGACG
apparent Kd [1]: 24.1 nM | apparent Kd [2]: 24.9 nM

ACAUGAGGAUCACCCAUGUGCCGUCUUGAUACCAGACCCGAAGUAGUCCCUUGGCAGCAACUACGUGACGGUCGCCCAUGUGUAG
apparent Kd [3]: 14.2 nM | apparent Kd [4]: 24 nM

ACGGAGAUUGCUAAAUGUUGGCGAGCGGAUACCAGCCUAUUAUUGGGCCCUUGGCAGCCGACAUGAGGAUCACCCAUGUAAACAA
apparent Kd [1]: 79 nM | apparent Kd [2]: 126 nM

AGAAUAACACAUGAGGAUCACCCAUGUGAUACCAGCUAGGAAACUAGCCCUUGGCAGCACAUAAUCCUCAUGAGCUGCCAUAAUA
apparent Kd [3]: 12.8 nM | apparent Kd [4]: 21.4 nM

AGACAUGAGGAUCACCCAUGUAGUACGGAUACCAGAUCCAGAUGCAUCCCUUGGCAGCUGUGGUACAGCGUUACAUCGCUCGUAG
apparent Kd [3]: 20 nM | apparent Kd [4]: 20.6 nM

AGACAUGAGGAUCACCCAUGUAGUACGGAUACCAGAUCCAGAUGCGUCCCUUGGCAGCUGUAGUACAGCGUUACGUCGCUCAUAG
apparent Kd [3]: 25.2 nM | apparent Kd [4]: 61 nM

AGCAUGUUAUCAGAUACCAGACAUCUUUUUUUACGUAUUACAUGAGGAUCACCCAUGUUGGUCCCUUGGCAGCUGAAAUAUUUCA
apparent Kd [1]: 203 nM | apparent Kd [2]: 31.9 nM

AGCCCUGUACUAGAUACCAGCUACAUGAGGAUCACCCAUGUGCGUCAAGACUGACUGUGUAGCCCUUGGCAGCUGCUCGCAUGUA
apparent Kd [3]: 22.1 nM | apparent Kd [4]: 32.2 nM

AGGAACAUGAGGAUCACCCAUGUAAGCGAUACCAGUGAUAUGUUGCGCCCUUGGCAGCGCAAGUGUGUGUGAAAGAUGUAAGAUU
apparent Kd [3]: 16.5 nM | apparent Kd [4]: 33.4 nM

AGUGUUAUAACUGAUACCAGACUUUUGCUUAUACAUGAGGAUCACCCAUGUAAAAUGGUUGUCCCUUGGCAGCAGAAAAUACACA
apparent Kd [1]: 84 nM | apparent Kd [2]: 20.4 nM

AUAACAUGAGGAUCACCCAUGUAGAGUGAUACCAGACUACGUAAUGUCCCUUGGCAGCACAAGUAAAGUUACGAAUAUUGAUAGA
apparent Kd [1]: 192 nM | apparent Kd [2]: 51.5 nM

AUACCGAGUGAGUCGUGUUUCUUUUCAGAUACCAGACUUUUCGUUGUCCCUUGGCAGCUGUUUUACAUGAGGAUCACCCAUGUUG
apparent Kd [3]: 18.2 nM | apparent Kd [4]: 25.5 nM

AUACCUAAUGUUACAUUUACCUUAUCAGAUACCAGACUUUACGUUGUCCCUUGGCAGCUGUAUCACAUGAGGAUCACCCAUGUUG
apparent Kd [1]: 16 nM | apparent Kd [2]: 15.7 nM

AUAUGAAAGAGUGAUACCAGACUACAUGAGGAUCACCCAUGUGACAUUUAAAUAUCAUUUGUCCCUUGGCAGCACAUUAAGUACA
apparent Kd [3]: 38.8 nM | apparent Kd [4]: 44.9 nM

AUCGCACCUGGUGAUACCAGCGUUUGCUCGCGACAUGAGGAUCACCCAUGUGGCCAGUGAUGCCCUUGGCAGCAUGGGCGGUGCA
apparent Kd [1]: 282 nM | apparent Kd [2]: 90.2 nM

AUCGUACCUGAGGAUACCAGCAUGUGAUCAUAACAUGAGGAUCACCCAUGUAAUCAGUGAUGCCCUUGGCAGCUUGGUCGAUACA
apparent Kd [1]: 54.2 nM | apparent Kd [2]: 34.9 nM

AUCGUACCUGAUGAUACCAGCAUGUGAUCAUAACAUGAGGAUCACCCAUGUAAUCAGUGAUGCCCUUGGCAGCAUGAUCGGUACA
apparent Kd [1]: 57.3 nM | apparent Kd [2]: 26.3 nM

AUCUUGUACCGUAAUACUUUACGUUGGGAUACCAGCAUGGACCCAUGCCCUUGGCAGCUUUACAUGAGGAUCACCCAUGUUGUAG
apparent Kd [1]: 36.6 nM | apparent Kd [2]: 32.5 nM

AUUAAUAGUUGUGAUACCAGACGAACAUGAGGAUCACCCAUGUAACUUUUAGGUGUUGUAGUCCCUUGGCAGCACUAUGUAGUUA
apparent Kd [1]: 40 nM | apparent Kd [2]: 33.7 nM

AUUAAUAGUUGUGAUACCAGACUUACAUGAGGAUCACCCAUGUUACUUAAGUGUUUUGAUGUCCCUUGGCAGCACUGUUUAGUUA
apparent Kd [1]: 25.5 nM | apparent Kd [2]: 13.4 nM

AUUAAUUGUCGUGAUACCAGACUUACAUGAGGAUCACCCAUGUUACUUAAGAUUUUUGUUGUCCCUUGGCAGCACUUUUUAAUUA
apparent Kd [3]: 24.1 nM | apparent Kd [4]: 18.9 nM

AUUCCAUAGGUGCAGUUGUUAAAUGGCGAUACCAGCGUGGAAACACGCCCUUGGCAGCGCCAAAACAUGAGGAUCACCCAUGUUA
apparent Kd [3]: 95.8 nM | apparent Kd [4]: 186 nM

CAGAGCUACCGGGAUACCAGAAUUGGUAUUCCUAUAUUUCUUACAUGAGGAUCACCCAUGUUCCCUUGGCAGCUUGGUAGCUCUG
apparent Kd [3]: 80.9 nM | apparent Kd [4]: 446 nM

CUCGGGUUAUCAGAUACCAGACUAAAAUUUACAUGAGGAUCACCCAUGUAAUGGGUGAUAGUCCCUUGGCAGCUGUUAUGUUUAA
apparent Kd [3]: 62.3 nM | apparent Kd [4]: 119 nM

CUCUGAGUCCGCAAGGACUCAGAGGCGGAUACCAGCGAGGUCCAUCGCCCUUGGCAGCCGAACAUGAGGAUCACCCAUGUCGGUA
apparent Kd [1]: 10.4 nM | apparent Kd [2]: 14.8 nM

GAACAUGAGGAUCACCCAUGUUAAACAGAUACCAGUGAUAUAAUACACCCUUGGCAGCUGAAGCUGAAUAAUAAUUCCCUCAAGC
apparent Kd [1]: 12 nM | apparent Kd [2]: 14.3 nM

GAUGAACUAUUCGAUACCAGACUACAUGAGGAUCACCCAUGUGUGUCAAUUUCUCAGUCAGUCCCUUGGCAGCGAAUAGUUUAUC
apparent Kd [3]: 38.2 nM | apparent Kd [4]: 54.3 nM

GCACGACAUGAGGAUCACCCAUGUGCAGAUACCAGUAAUGUAUGUUACCCUUGGCAGCUGAGUAGGUCUGGAGGGCUAUAGGUAA
apparent Kd [1]: 13.3 nM | apparent Kd [2]: 17.1 nM

GCACUACAUGAGGAUCACCCAUGUGCAGAUACCAGAGGUGUAUGCCUCCCUUGGCAGCUGCGUCGCUCUGGAAACUUAUUGGUUU
apparent Kd [1]: 18.4 nM | apparent Kd [2]: 22.7 nM

GCACUACAUGAGGAUCACCCAUGUGCAGAUACCAGAGGUGUAUGCCUCCCUUGGCAGCUGCGUCGCUCUGGCAGCUUGUGGGUUG
apparent Kd [1]: 100 nM | apparent Kd [2]: 153 nM

GCUGUAAGUGCAGAUACCAGCAGGUGAUAUUUCUAAUGACAUGAGGAUCACCCAUGUAACUGCCCUUGGCAGCUGCACUUACAGC
apparent Kd [1]: 57.6 nM | apparent Kd [2]: 12.9 nM

GGCACUCUGUAAGAUACCAGACGUCGGUGCUUACAUGAGGAUCACCCAUGUUGCUUUUUAGUCCCUUGGCAGCUUCGGAUAACCA
apparent Kd [1]: 121 nM | apparent Kd [2]: 147 nM

GGCCGGUGCGCUUUGAAGCGACGGCGUGAUACCAGAUGUAAGAGCGUCCCUUGGCAGCACGUUUACAUGAGGAUCACCCAUGUCU
apparent Kd [1]: 196 nM | apparent Kd [2]: 131 nM

GGGCCCGGGCGCGAGCCCGGGCCCAUUGAUACCAGUGAAUGUGUACGCCCUUGGCAGCGAAUCCUAACAUGAGGAUCACCCAUGU
apparent Kd [1]: 43.3 nM | apparent Kd [2]: 53.8 nM

GGGCCCGUAAGCAGGCCCACAGCGGGUGAUACCAGCAAUAAAACUUGCCCUUGGCAGCACACAGCUACAUGAGGAUCACCCAUGU
apparent Kd [1]: 36.5 nM | apparent Kd [2]: 63.5 nM

GGUCUCUGGAGCGAUACCAGCUUGAGUGUACUGGCCAGGUACAUGAGGAUCACCCAUGUAAGCCCUUGGCAGCGCUGCAGAGACC
apparent Kd [3]: 10.1 nM | apparent Kd [4]: 29.1 nM

GGUGGCGUGACGGAUACCAGCCACCACCGAUAGACCACAUGAGGAUCACCCAUGUUGGGUGGCCCUUGGCAGCUGUCGUGCGGCG
apparent Kd [1]: 230 nM | apparent Kd [2]: 56.7 nM

GGUGGGACUUGUGAUACCAGCCUAAUUCUAAACGAAUUGCACAUGAGGAUCACCCAUGUCGGCCCUUGGCAGCAUGAGUAUUUAU
apparent Kd [1]: 114 nM | apparent Kd [2]: 36.8 nM

GUCAGUUCUCAUGAUACCAGACCUGCCUCGGACAUGAGGAUCACCCAUGUACCCAAGCGAGUCCCUUGGCAGCAUGUGGCUUAAA
apparent Kd [1]: 19.2 nM | apparent Kd [2]: 10.8 nM

GUUACAUGGCAAGCAUGUAUAUGGAUAGAUACCAGUUGAUAUUAAGACCCUUGGCAGCUGAGUACAUGAGGAUCACCCAUGUAAG
apparent Kd [3]: 42.5 nM | apparent Kd [4]: 90.8 nM

UAAAACAUGAGGAUCACCCAUGUAAUUGAUACCAGAGUGAUGAUCCUCCCUUGGCAGCAAAACGCUGAUUGGAAACAAUCAGCGA
apparent Kd [1]: 113 nM | apparent Kd [2]: 251 nM

UACAUGAGGAUCACCCAUGUAAGGUGAGAUACCAGUGAUAUGCUACACCCUUGGCAGCUCACGGCUGACUAUCAGCACACAUGUA
apparent Kd [1]: 27 nM | apparent Kd [2]: 16.3 nM

UACAUGAGGAUCACCCAUGUAUGAAUAGAUACCAGAUAAAAUAAGGUCCCUUGGCAGCUAGUGAAUCGAGGGUGGGUAUCAUGAU
apparent Kd [3]: 10.4 nM | apparent Kd [4]: 10.8 nM
